Assay results taken from ChEMBL document CHEMBL3414458, “Discovery of novel 2,5-dioxoimidazolidine-based P2X(7) receptor antagonists as constrained analogues of KN62” (J Med Chem, 2015).
Active and inactive are the calls of the source. The rule behind the calls is not given here.

Assays:
P2X purinoceptor 7 [1] = molecular target: T1, P2X purinoceptor 7 (Homo sapiens, UniProt Q99572); assay: Antagonist activity at P2X7 receptor in LPS/IFN-gamma-differentiated human THP1 cells assessed as inhibition of BzATP-induced IL-1beta release preincubated for 30 mins followed by BzATP induction measured after 30 mins by ELISA; format: cell-based, THP-1
T1 sequence (Q99572 whole entry): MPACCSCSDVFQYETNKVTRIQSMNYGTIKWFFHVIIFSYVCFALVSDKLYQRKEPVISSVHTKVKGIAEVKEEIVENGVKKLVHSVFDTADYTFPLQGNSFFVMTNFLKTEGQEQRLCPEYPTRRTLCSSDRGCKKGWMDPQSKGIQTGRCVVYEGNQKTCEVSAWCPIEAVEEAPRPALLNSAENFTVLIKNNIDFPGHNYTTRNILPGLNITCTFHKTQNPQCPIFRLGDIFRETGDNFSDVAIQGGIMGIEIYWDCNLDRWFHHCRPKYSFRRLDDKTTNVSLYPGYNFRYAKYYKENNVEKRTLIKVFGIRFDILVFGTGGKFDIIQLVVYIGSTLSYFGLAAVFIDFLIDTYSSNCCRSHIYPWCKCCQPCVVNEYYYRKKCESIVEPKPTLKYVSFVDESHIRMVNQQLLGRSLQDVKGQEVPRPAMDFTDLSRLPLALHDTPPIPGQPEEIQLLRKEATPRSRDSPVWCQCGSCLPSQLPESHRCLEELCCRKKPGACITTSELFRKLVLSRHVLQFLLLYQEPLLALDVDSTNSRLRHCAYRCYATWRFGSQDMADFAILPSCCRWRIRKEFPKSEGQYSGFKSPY
How it was run: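 Human THP-1 monocytes, LPS-primed, stimulated with BzATP; IL-1β release measured by ELISA. Active compounds were screened at 1 µM, and full concentration-response curves were run to obtain IC50.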

P2X purinoceptor 7 [2] = molecular target: T1, P2X purinoceptor 7; assay: Antagonist activity at recombinant human P2X7 receptor expressed in HEK293 cells assessed as inhibition of BzATP-induced intracellular ethidium bromide uptake after 2 hrs by fluorescence assay; format: cell-based
How it was run: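 Human HEK293 cells stably expressing recombinant human P2X7; ethidium accumulation stimulated by BzATP was measured.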

[3] = molecular target: T2, P2X purinoceptor 7 (Homo sapiens) (UniProt Q99572); assay: Antagonist activity at P2X7 receptor in LPS/IFN-gamma-differentiated human THP1 cells assessed as inhibition of BzATP-induced IL-1beta release at 1 uM preincubated for 30 mins followed by BzATP induction measured after 30 mins by ELISA relative to control; format: cell-based; details: THP-1
T2 sequence (whole entry): T1 sequence (Q99572 whole entry)
How it was run: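 LPS-primed THP-1 human monocytes were stimulated with BzATP, and IL-1β release was measured by ELISA. Test compound was given at a single concentration of 1 µM, and results are expressed as percent inhibition of BzATP-induced IL-1β release.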

[4] = molecular target: T2, P2X purinoceptor 7 (Homo sapiens); assay: Antagonist activity at recombinant human P2X7 receptor expressed in HEK293 cells assessed as inhibition of BzATP-induced intracellular ethidium bromide uptake at 10 uM after 2 hrs by fluorescence assay; format: cell-based

Row | IC50 (P2X purinoceptor 7 [1]) | IC50 (P2X purinoceptor 7 [2]) | inhibition [3] | inhibition [4] | Compound
1 | 143 nM | – | – | – | CN([C@@H](Cc1ccc(OS(=O)(=O)c2cccc3cnccc23)cc1)C(=O)N1CCN(c2ccccc2)CC1)S(=O)(=O)c1cccc2cnccc12
2 | – | 12200 nM | 52% | – | O=C1N[C@@H](Cc2ccc(OS(=O)(=O)c3cccc4cnccc34)cc2)C(=O)N1Cc1cccc2cnccc12
3 | – | 7720 nM | 45% | – | CC(C)(C)OC(=O)N1CCC(CN2C(=O)N[C@@H](Cc3ccc(OS(=O)(=O)c4cccc5cnccc45)cc3)C2=O)CC1
4 | – | – | – | inactive | O=C1NC(=O)[C@H](Cc2ccc(OS(=O)(=O)c3cccc4cnccc34)cc2)N1
5 | – | 5650 nM | 49% | – | CC(C)(C)C(=O)N1CCC(N2C(=O)NC(=O)C2Cc2ccc(OS(=O)(=O)c3cccc4cnccc34)cc2)CC1 (racemic)
6 | – | 1010 nM | 54% | – | CC(C)(C)OC(=O)N1CCC(CCN2C(=O)NC(=O)C2Cc2ccc(OS(=O)(=O)c3cccc4cnccc34)cc2)CC1 (racemic)
7 | – | 5730 nM | – | – | O=C1NC(=O)N(CCC2CCN(Cc3ccccc3)CC2)C1Cc1ccc(OS(=O)(=O)c2cccc3cnccc23)cc1 (racemic)
8 | – | 4990 nM | 33% | – | O=C1NC(=O)N(CCC2CCN(C(=O)c3ccccc3)CC2)C1Cc1ccc(OS(=O)(=O)c2cccc3cnccc23)cc1 (racemic)
9 | – | 11700 nM | 48% | – | CCC(=O)N1CCC(N2C(=O)NC(=O)C2Cc2ccc(OS(=O)(=O)c3cccc4cnccc34)cc2)CC1 (racemic)
10 | – | 7220 nM | 33% | – | CC(C)C(=O)N1CCC(N2C(=O)NC(=O)C2Cc2ccc(OS(=O)(=O)c3cccc4cnccc34)cc2)CC1 (racemic)
11 | – | 8770 nM | 37% | – | CCCC(=O)N1CCC(N2C(=O)NC(=O)C2Cc2ccc(OS(=O)(=O)c3cccc4cnccc34)cc2)CC1 (racemic)
12 | – | 4880 nM | 45% | – | CC(C)CC(=O)N1CCC(N2C(=O)NC(=O)C2Cc2ccc(OS(=O)(=O)c3cccc4cnccc34)cc2)CC1 (racemic)
13 | 80 nM | 133 nM | – | – | O=C1NC(=O)N(C2CCN(C(=O)C3CCCCC3)CC2)C1Cc1ccc(OS(=O)(=O)c2cccc3cnccc23)cc1 (racemic)
14 | 14 nM | 23 nM | – | – | O=C1NC(=O)N(C2CCN(C(=O)C34CC5CC(CC(C5)C3)C4)CC2)C1Cc1ccc(OS(=O)(=O)c2cccc3cnccc23)cc1 (racemic)
15 | – | 12000 nM | 50% | – | CC(C)(C)OC(=O)N1CCC(CN2C(=O)C(Cc3ccc(OS(=O)(=O)c4cccc5cnccc45)cc3)N(Cc3cccc4cnccc34)C2=O)CC1 (racemic)
16 | – | 8960 nM | 42% | – | O=C1C(Cc2ccc(OS(=O)(=O)c3cccc4cnccc34)cc2)N(CC2CCN(Cc3ccccc3)CC2)C(=O)N1Cc1cccc2cnccc12 (racemic)
17 | – | 1970 nM | 44% | – | CC(C)(C)OC(=O)N1CCC(CN2C(=O)N(Cc3cccc4cnccc34)C(=O)C2Cc2ccc(OS(=O)(=O)c3cccc4cnccc34)cc2)CC1 (racemic)
18 | – | 3820 nM | 38% | – | O=C1NC(=O)N(Cc2cccc3cnccc23)C1Cc1ccc(OS(=O)(=O)c2cccc3cnccc23)cc1 (racemic)
19 | – | 1820 nM | 52% | – | O=C1NC(=O)N(CC2CCN(Cc3ccccc3)CC2)C1Cc1ccc(OS(=O)(=O)c2cccc3cnccc23)cc1 (racemic)
20 | – | 885 nM | 60% | – | CC(C)(C)OC(=O)N1CCC(CN2C(=O)NC(=O)C2Cc2ccc(OS(=O)(=O)c3cccc4cnccc34)cc2)CC1 (racemic)
21 | – | 355 nM | 59% | – | CC(C)(C)OC(=O)N1CCC(N2C(=O)NC(=O)C2Cc2ccc(OS(=O)(=O)c3cccc4cnccc34)cc2)CC1 (racemic)
22 | – | 1620 nM | – | – | O=C1NC(=O)N(C2CCN(Cc3ccccc3)CC2)C1Cc1ccc(OS(=O)(=O)c2cccc3cnccc23)cc1 (racemic)
23 | – | 574 nM | 60% | – | O=C1NC(=O)N(C2CCN(C(=O)c3ccccc3)CC2)C1Cc1ccc(OS(=O)(=O)c2cccc3cnccc23)cc1 (racemic)
24 | – | 789 nM | 59% | – | O=C1NC(=O)N(CC2CCN(C(=O)c3ccccc3)CC2)C1Cc1ccc(OS(=O)(=O)c2cccc3cnccc23)cc1 (racemic)

Row | IC50 (P2X purinoceptor 7 [1]) | IC50 (P2X purinoceptor 7 [2]) | inhibition [3] | inhibition [4] | Compound
25 | – | 2290 nM | 49% | – | O=C1NC(=O)N(C2CCN(CC34CC5CC(CC(C5)C3)C4)CC2)C1Cc1ccc(OS(=O)(=O)c2cccc3cnccc23)cc1 (racemic)
26 | 15 nM | 84 nM | > 95% | – | O=C1NC(=O)N(C2CCN(C(=O)CC34CC5CC(CC(C5)C3)C4)CC2)C1Cc1ccc(OS(=O)(=O)c2cccc3cnccc23)cc1 (racemic)
27 | 27 nM | 30 nM | > 95% | – | O=C1NC(=O)N(C2CCN(C(=O)C34CC5CC(CC(Br)(C5)C3)C4)CC2)C1Cc1ccc(OS(=O)(=O)c2cccc3cnccc23)cc1 (racemic)
28 | 81 nM | 99 nM | – | – | CC12CC3CC(C)(C1)CC(C(=O)N1CCC(N4C(=O)NC(=O)C4Cc4ccc(OS(=O)(=O)c5cccc6cnccc56)cc4)CC1)(C3)C2 (racemic)
29 | 49 nM | 69 nM | > 95% | – | O=C1NC(=O)N(C2CCN(C(=O)C34CC5CC(CC3C5)C4)CC2)C1Cc1ccc(OS(=O)(=O)c2cccc3cnccc23)cc1 (racemic)
30 | 29 nM | 109 nM | > 95% | – | O=C1NC(=O)N(C2CCN(C(=O)CC3CC4CCC3C4)CC2)C1Cc1ccc(OS(=O)(=O)c2cccc3cnccc23)cc1 (racemic)
31 | – | 3760 nM | 52% | – | COc1ccc(C(=O)N2CCC(N3C(=O)NC(=O)C3Cc3ccc(OS(=O)(=O)c4cccc5cnccc45)cc3)CC2)cc1OC (racemic)
32 | – | 666 nM | 68% | – | O=C1NC(=O)N(C2CCN(C(=O)c3ccccc3Cl)CC2)C1Cc1ccc(OS(=O)(=O)c2cccc3cnccc23)cc1 (racemic)
33 | 313 nM | 220 nM | – | – | O=C1NC(=O)N(C2CCN(C(=O)c3cccc(Cl)c3)CC2)C1Cc1ccc(OS(=O)(=O)c2cccc3cnccc23)cc1 (racemic)
34 | 192 nM | 133 nM | – | – | O=C1NC(=O)N(C2CCN(C(=O)c3ccc(Cl)cc3)CC2)C1Cc1ccc(OS(=O)(=O)c2cccc3cnccc23)cc1 (racemic)
35 | – | 913 nM | – | – | O=C1NC(=O)N(C2CCN(C(=O)c3ccc(F)cc3)CC2)C1Cc1ccc(OS(=O)(=O)c2cccc3cnccc23)cc1 (racemic)
36 | 81 nM | 217 nM | – | – | O=C1NC(=O)N(C2CCN(C(=O)c3ccc(F)c(F)c3)CC2)C1Cc1ccc(OS(=O)(=O)c2cccc3cnccc23)cc1 (racemic)
37 | 72 nM | 73 nM | – | – | O=C1NC(=O)N(C2CCN(C(=O)c3ccc(Cl)c(Cl)c3)CC2)C1Cc1ccc(OS(=O)(=O)c2cccc3cnccc23)cc1 (racemic)
38 | 253 nM | 423 nM | – | – | O=C1NC(=O)N(C2CCN(C(=O)c3ccc(Cl)cc3F)CC2)C1Cc1ccc(OS(=O)(=O)c2cccc3cnccc23)cc1 (racemic)
39 | – | 542 nM | – | – | CN1C(=O)C(Cc2ccc(OS(=O)(=O)c3cccc4cnccc34)cc2)N(C2CCN(C(=O)c3ccc(Cl)c(C(F)(F)F)c3)CC2)C1=O (racemic)
40 | – | 847 nM | – | – | CCN1C(=O)C(Cc2ccc(OS(=O)(=O)c3cccc4cnccc34)cc2)N(C2CCN(C(=O)c3ccc(Cl)c(C(F)(F)F)c3)CC2)C1=O (racemic)
41 | – | 1670 nM | – | – | CCCN1C(=O)C(Cc2ccc(OS(=O)(=O)c3cccc4cnccc34)cc2)N(C2CCN(C(=O)c3ccc(Cl)c(C(F)(F)F)c3)CC2)C1=O (racemic)
42 | – | 3240 nM | – | – | CC(C)N1C(=O)C(Cc2ccc(OS(=O)(=O)c3cccc4cnccc34)cc2)N(C2CCN(C(=O)c3ccc(Cl)c(C(F)(F)F)c3)CC2)C1=O (racemic)
43 | – | – | – | 48% | O=C1NC(=O)N(C2CCN(C(=O)C34CC5CC(CC(C5)C3)C4)CC2)C1c1ccc(OS(=O)(=O)c2cccc3cnccc23)cc1 (racemic)
44 | – | – | – | inactive | O=C1NC(=O)N(C2CCNCC2)C1Cc1ccc(OS(=O)(=O)c2cccc3cnccc23)cc1 (racemic)
45 | – | – | – | inactive | O=C1NC(=O)N(CC2CCNCC2)C1Cc1ccc(OS(=O)(=O)c2cccc3cnccc23)cc1 (racemic)
46 | 9 nM | 54 nM | – | – | O=C1NC(=O)N(C2CCN(C(=O)c3ccc(Cl)c(C(F)(F)F)c3)CC2)C1Cc1ccc(OS(=O)(=O)c2cccc3cnccc23)cc1 (single isomer, unassigned; (-))
47 | 98 nM | 168 nM | – | – | O=C1NC(=O)N(C2CCN(C(=O)c3ccc(Cl)c(C(F)(F)F)c3)CC2)C1Cc1ccc(OS(=O)(=O)c2cccc3cnccc23)cc1 (stereo in doubt; (+)-21w)
